Test results taken from ChEMBL document CHEMBL4400576, “Identification of Pyrazolo[1,5-a]pyridine-3-carboxamide Diaryl Derivatives as Drug Resistant Antituberculosis Agents” (ACS Med Chem Lett, 2019).
Converted amounts (≈) assume the structure as drawn.

Assays:
[1] = test system: Mycobacterium tuberculosis; experiment: Antibacterial activity against INH-resistant Mycobacterium tuberculosis after 7 days by microplate alamar blue assay; type: functional; conditions: 168 h
Procedure, shortened: (§1)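 MABA MIC against rINH and rRMP Mtb strains. Test concentrations 0.002 to 0.5 μg/mL.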

[2] = test system: Mycobacterium tuberculosis; experiment: Antibacterial activity against Mycobacterium tuberculosis H37Rv harboring LuxAB incubated for 10 days under anaerobic conditions followed by incubation under aerobic conditions for 28 hrs by LORA method; type: functional
Procedure, shortened: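 MIC against H37Rv by low oxygen recovery assay (LORA). Test concentrations 0.02 to 5 μg/mL.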

[3] = test system: Mycobacterium tuberculosis; experiment: Antibacterial activity against RMP-resistant Mycobacterium tuberculosis after 7 days by microplate alamar blue assay; type: functional; conditions: 168 h; procedure, shortened: as §1
[4] = test system: Mycobacterium tuberculosis; experiment: Antitubercular activity against Mycobacterium tuberculosis H37Ra harboring pTYOK infected in Balb/c mouse assessed as reduction in spleen bacterial burden at 10 mg/kg, po administered once daily via gavage for 5 days measured post last dose by luminometric method; type: functional
Procedure, shortened: (§2)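 Mice infected i.v. with log-phase selectable marker-free autoluminescent Mtb H37Ra, 2 ×10^6 CFU per mouse. Dosed once daily by oral gavage for 5 consecutive days at 10 or 50 mg/kg/day. Untreated group received CMC-Na. Bacterial burden read daily as bioluminescence (RLU) in the same live mice.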

[5] = test system: Mycobacterium tuberculosis; experiment: Antitubercular activity against Mycobacterium tuberculosis H37Ra harboring pTYOK infected in Balb/c mouse assessed as reduction in lung bacterial burden at 10 mg/kg, po administered once daily via gavage for 5 days measured post last dose by luminometric method; type: functional; procedure, shortened: as §2
[6] = test system: Mycobacterium tuberculosis; experiment: Antitubercular activity against Mycobacterium tuberculosis H37Ra harboring pTYOK infected in Balb/c mouse assessed as reduction in lung bacterial burden at 50 mg/kg, po administered once daily via gavage for 5 days measured post last dose by luminometric method; type: functional; procedure, shortened: as §2
[7] = test system: Mycobacterium tuberculosis; experiment: Antitubercular activity against Mycobacterium tuberculosis H37Ra harboring pTYOK infected in Balb/c mouse assessed as reduction in bacterial burden administered once daily via oral gavage for 5 days measured post last dose by luminometric method; type: functional, organism-based; procedure, shortened: as §2
[8] = test system: Mycobacterium tuberculosis; experiment: Antitubercular activity against Mycobacterium tuberculosis H37Ra harboring pTYOK infected in Balb/c mouse assessed as reduction in spleen bacterial burden at 50 mg/kg, po administered once daily via gavage for 5 days measured post last dose by luminometric method; type: functional; procedure, shortened: as §2

Structure (SMILES)	MIC90 [1] [mg/L]	MIC90 [2] [mg/L]	MIC90 [3] [mg/L]	further results
NNC(=O)c1ccncc1 [ISONIAZID]	> 8	> 128	0.438 (≈ 3.19 µM)	–
CO[C@H]1/C=C/O[C@@]2(C)Oc3c(C)c(O)c4c(O)c(c(/C=N/N5CCN(C)CC5)c(O)c4c3C2=O)NC(=O)/C(C)=C\C=C\[C@H](C)[C@H](O)[C@@H](C)[C@@H](O)[C@@H](C)[C@H](OC(C)=O)[C@@H]1C [RIFAMPIN]	< 0.008	2.95 (≈ 3.58 µM)	> 2	fold change (FC) [4]: 1.34 log10RLU; fold change (FC) [5]: 1.42 log10RLU
COc1ccn2nc(C)c(C(=O)NCc3ccc(-c4ccc(OC(F)(F)F)cc4)c(F)c3)c2c1	0.004 (≈ 0.00845 µM)	> 5	< 0.002	–
COc1ccn2nc(C)c(C(=O)NCc3ccc(-c4ccc(OC(F)(F)F)cc4)nc3)c2c1	0.004 (≈ 0.00876 µM)	4.36 (≈ 9.55 µM)	0.458 (≈ 1 µM)	–
COc1ccn2nc(C)c(C(=O)NCc3cn(-c4ccc(OC(F)(F)F)cc4)nn3)c2c1	–	> 5	–	–
COc1ccn2nc(C)c(C(=O)NCc3ccc(-c4ccc(OC(F)(F)F)cc4)c(C(F)(F)F)c3)c2c1	0.003 (≈ 0.00573 µM)	> 5	< 0.002	–
COc1ccn2nc(C)c(C(=O)NCc3ccc(-c4ccc(OC(F)(F)F)cc4)cc3F)c2c1	0.004 (≈ 0.00845 µM)	> 5	< 0.002	–
COc1ccn2nc(C)c(C(=O)NCc3ccc(-c4ccc(OC(F)(F)F)cc4)s3)c2c1	0.002 (≈ 0.00433 µM)	> 5	0.465 (≈ 1.01 µM)	–
COc1ccn2nc(C)c(C(=O)NCc3nnc(-c4ccc(OC(F)(F)F)cc4)o3)c2c1	–	> 5	–	–
COc1ccn2nc(C)c(C(=O)NCc3ccc(-c4ccc(OC(F)(F)F)cc4)cc3C(F)(F)F)c2c1	–	> 5	–	–
COc1ccn2nc(C)c(C(=O)NCc3ccc(-c4ccc(OC(F)(F)F)cc4)c(C)c3)c2c1	< 0.002	2.28 (≈ 4.86 µM)	< 0.002	–
COc1ccn2nc(C)c(C(=O)NCc3ccc(-c4ccc(OC(F)(F)F)cc4)cn3)c2c1	0.002 (≈ 0.00438 µM)	> 5	< 0.002	fold change (FC) [6]: 1 log10RLU; Activity [7]: Dose-dependent effect; fold change (FC) [8]: 0.61 log10RLU
CC(=O)NC[C@H]1CN(c2ccc(N3CCOCC3)c(F)c2)C(=O)O1 [LINEZOLID]	0.953 (≈ 2.82 µM)	5.98 (≈ 17.7 µM)	1.87 (≈ 5.54 µM)	–
COc1ccn2nc(C)c(C(=O)NCc3ccc(-c4ccc(OC(F)(F)F)cc4)cc3C)c2c1	–	> 5	–	–
COc1ccn2nc(C)c(C(=O)NCc3ccc(-c4ccc(OC(F)(F)F)cc4)c(OC)c3)c2c1	0.003 (≈ 0.00618 µM)	> 5	< 0.002	–
COc1nc2ccc(Br)cc2cc1[C@@H](c1ccccc1)[C@@](O)(CCN(C)C)c1cccc2ccccc12 [BEDAQUILINE]	< 0.016	–	< 0.016	–
COc1ccn2nc(C)c(C(=O)NCc3ncc(-c4ccc(OC(F)(F)F)cc4)o3)c2c1	–	2.84 (≈ 6.36 µM)	–	–
COc1ccn2nc(C)c(C(=O)NCc3cnc(-c4ccc(OC(F)(F)F)cc4)s3)c2c1	–	> 5	–	–
COc1ccn2nc(C)c(C(=O)NCc3ncc(-c4ccc(OC(F)(F)F)cc4)[nH]3)c2c1	–	> 5	–	–
COc1ccn2nc(C)c(C(=O)NCc3ccc(-c4ccc(OC(F)(F)F)cc4)cc3OC)c2c1	–	2.25 (≈ 4.63 µM)	–	–
